{"data": "Published values from different studies", "target": "Testis-specific serine/threonine-protein kinase 2 (TSSK2, Homo sapiens, UniProt Q96PF2)", "Residues used in one study (Q96PF2 1-358)": "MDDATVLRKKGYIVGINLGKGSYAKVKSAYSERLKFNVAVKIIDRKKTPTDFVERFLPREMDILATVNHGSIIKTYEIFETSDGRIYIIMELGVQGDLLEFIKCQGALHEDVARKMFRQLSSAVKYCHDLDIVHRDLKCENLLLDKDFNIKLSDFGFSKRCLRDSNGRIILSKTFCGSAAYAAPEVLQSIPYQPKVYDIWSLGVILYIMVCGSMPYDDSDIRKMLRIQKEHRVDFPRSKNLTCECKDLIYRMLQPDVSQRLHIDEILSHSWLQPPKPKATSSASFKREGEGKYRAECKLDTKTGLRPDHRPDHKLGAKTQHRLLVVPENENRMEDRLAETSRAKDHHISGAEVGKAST", "note": "Lines come from different studies, so protocols differ."}
{"Structure (SMILES)": "CC(C)(O)[C@H]1CC[C@H](Nc2ccc3ncc(-c4cccc(C(F)(F)F)c4)n3n2)CC1", "read-out": "enzyme activity", "action": "inhibitor", "tested at": "1 µM", "quantity": "remaining activity", "result": "101%"}
{"Structure (SMILES)": "CCN(CC)CCNC(=O)c1c(C)[nH]c(/C=C2\\C(=O)Nc3ccc(F)cc32)c1C", "read-out": "enzyme activity", "action": "inhibitor", "tested at": "10 µM", "quantity": "inhibition", "result": "54%"}
{"Structure (SMILES)": "N#CCCc1ccc2c(c1)-c1[nH]c3ccc([N+](=O)[O-])cc3c1CC(=O)N2", "read-out": "cell-free assay", "tested at": "0.5 µM", "quantity": "remaining signal", "result": "78.7%"}
{"Structure (SMILES)": "CCCOc1ccc(OC)c(F)c1C(=O)c1ccc(C(=O)N[C@@H]2CNC[C@H]2NC(=O)c2ccc3[nH]ncc3c2)cc1", "read-out": "enzyme activity", "action": "inhibitor", "tested at": "10 µM", "quantity": "remaining activity", "result": "87%"}
{"Structure (SMILES)": "CCOc1cc(-c2nncn2C)ccc1Nc1ncc2cc(C)nc(NCC(C)(C)C)c2n1", "read-out": "enzyme activity", "action": "inhibitor", "technique": "FRET", "tested at": "1 µM", "quantity": "inhibition", "result": "< 15%"}
{"Structure (SMILES)": "CC(C)(C)c1nc2c(s1)c1nc(N)ncc1c1ccc(NS(=O)(=O)c3c(F)cccc3F)c(F)c12", "read-out": "enzyme activity", "action": "inhibitor", "technique": "radiometric", "tested at": "1 µM", "quantity": "remaining activity", "result": "95%"}
{"Structure (SMILES)": "Cc1sc(C(=O)NC2COC2)cc1-n1cc(NC(=O)Nc2c(F)cccc2Cl)cn1", "read-out": "enzyme activity", "action": "inhibitor", "tested at": "10 µM", "quantity": "remaining activity", "result": "84.7%"}
{"Structure (SMILES)": "COc1cc(Cl)c(C(=O)N[C@@H](CN[C@H]2CC[C@@H](N)CC2)Cc2ccc(C#N)cc2)cc1-c1ccc(CN[C@H](C)c2ccc(C)cc2)o1", "read-out": "enzyme activity", "action": "inhibitor", "tested at": "1 µM", "quantity": "remaining activity", "result": "101%"}
{"Structure (SMILES)": "O=C(Nc1cnn(-c2csc(C(=O)NC3COC3)c2)c1)Nc1c(F)cccc1Cl", "read-out": "enzyme activity", "action": "inhibitor", "tested at": "5 µM", "quantity": "remaining activity", "result": "95.1%"}
{"Structure (SMILES)": "CNC(=O)c1cc(Oc2ccc(NC(=O)Nc3ccc(Cl)c(C(F)(F)F)c3)cc2)ccn1", "read-out": "enzyme activity", "action": "inhibitor", "tested at": "0.3 µM", "quantity": "inhibition", "result": "-4%"}
{"Structure (SMILES)": "COc1cc2ncnc(Nc3ccc(Oc4ccccc4)cc3C)c2cc1OC", "read-out": "enzyme activity", "action": "inhibitor", "tested at": "1 µM", "quantity": "inhibition", "result": "-1%"}
{"Structure (SMILES)": "CNc1cccc2cc(C(=O)Nc3ccc(C(=O)O)cc3)c(=O)[nH]c12", "read-out": "enzyme activity", "action": "inhibitor", "tested at": "10 µM", "quantity": "inhibition", "result": "3.4%"}
{"Structure (SMILES)": "Cc1cc(NC(=O)c2cccc3cc(-c4cccc5[nH]nc(N)c45)ccc23)ccc1F", "read-out": "enzyme activity", "action": "inhibitor", "tested at": "0.1 µM", "quantity": "activity vs control", "result": "99%"}
{"Structure (SMILES)": "Cc1ccc(Nc2nccc(N(C)c3ccc4c(C)n(C)nc4c3)n2)cc1S(N)(=O)=O", "read-out": "enzyme activity", "action": "inhibitor", "tested at": "10 µM", "quantity": "inhibition", "result": "5%"}
